# Results gathered from unrelated publications.
# Protocols differ between the studies behind these lines.
# Target: cAMP-dependent protein kinase catalytic subunit beta (PRKACB, Homo sapiens, UniProt P22694)
# Technique: competition with immobilised ligand
Compound,assay,setting,remaining binding [%]
COc1cnc(Nc2cccc(S(N)(=O)=O)c2)nc1N1CCN(c2ccccc2)C(=O)C1,binding,1 µM,99
O=C(O)c1cc(-c2ccc(C3CCNCC3)cc2)c2ccc(-c3ccc(C(F)(F)F)cc3)cc2c1,cell-free assay,1 µM,100
Nc1ncc2c(n1)-c1c([nH]c3ccc(C#CC4CC4)cc13)CCCC2,binding,1 µM,86
C[C@@H](c1ccc(-n2cnc3c(N)ncnc32)cc1)N1CCc2nn(C)c(Cc3ccccc3)c2C1=O,binding,0.1 µM,100
C[C@@H]1CN(c2cc(-c3n[nH]c4ccc(OC5(C)CC5)cc34)ncn2)C[C@H](C)O1,cell-free assay,0.1 µM,91
Cc1cnn2ncc(-c3ccnc(N(C)C)n3)c2c1,binding,1 µM,96
O=C(NCCCN1CCOCC1)c1ccc(Nc2nccc(-c3cc4ccccc4s3)n2)cc1,binding,1 µM,100
O=C(NCCCC1CCCCC1)c1ccc(CNC(=O)c2cnn(-c3ccccc3)c2C(F)(F)F)cc1,cell-free assay,0.1 µM,100
O=C(c1ccc(Nc2ncc(Cl)c(-c3cc4ccccc4s3)n2)cc1)N1CCC(N2CCCC2)CC1,binding,1 µM,98
O=C(O)[C@@H]1[C@@H](Cn2nnc3ccccc3c2=O)CC[C@H]1C(=O)c1ccc(OCCC2CCOCC2)cc1,cell-free assay,1 µM,100
C[C@H]1CCN(c2nccc(-c3cnn4ncccc34)n2)C1,binding,1 µM,99
C=CC(=O)N1CCC(C(=O)NCC(=O)N2CCN(c3nc(-c4cnc(N)nc4C(F)F)nc(N4CCOCC4)n3)CC2)CC1,binding,1 µM,90
O=C(NCC1CCOCC1)c1n[nH]cc1NC(=O)c1c(F)cccc1F,binding,1 µM,97
COc1cnc(Nc2cccc(S(N)(=O)=O)c2)nc1N1CCN(c2ccccc2)CC1,binding,1 µM,85
N[C@H]1CCN(c2nccc(-c3cnn4ncccc34)n2)C1,binding,1 µM,83
COc1cc(-c2cn(C3CCc4c(F)cccc4N(CC(F)(F)F)C3=O)nn2)ccc1-n1cnc(C)c1 (centres unmarked),cell-free assay,1 µM,95
COc1ccnn2ncc(-c3ccnc(N(C)C)n3)c12,binding,1 µM,95
Cc1cnc(Nc2ccc(C(=O)N3CCC(N4CCCC4)CC3)cc2)nc1-c1cc2ccccc2s1,binding,1 µM,85
CN(C)CC#Cc1ccc(OCCCc2sc(N3CCc4cccc(C(=O)Nc5nc6ccccc6s5)c4C3)nc2C(=O)O)c(F)c1,cell-free assay,1 µM,100
c1cnn2ncc(-c3ccnc(N4CCC45COC5)n3)c2c1,binding,1 µM,92
